Reference: the M2OR odorant receptor database

What was measured:
Conditions in all cases: stereoisomer not certain
OR52K2 (Homo sapiens) = OR52K2 (Homo sapiens) (UniProt Q8NGK3)
Outline: (§1)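 Assay methods differ from source to source, frequently being transient luciferase assays in mammalian cell lines. For each receptor–molecule pair, the label responsive (active) applies when the original authors judged the measured signal statistically different from baseline, and non-responsive (inactive) applies otherwise.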

OR52L1 (Homo sapiens) [1] = target: OR52L1 (Homo sapiens) (UniProt Q8NGH7)
Outline: as §1

OR52M1 (Homo sapiens) = OR52M1 (Homo sapiens) (UniProt Q8NGK5)
Outline: as §1

OR52N1 (Homo sapiens) = OR52N1 (Homo sapiens) (UniProt Q8NH53)
Outline: as §1

OR52N2 (Homo sapiens) = OR52N2 (Homo sapiens) (UniProt Q8NGI0)
Outline: as §1

OR52N4 (Homo sapiens) = OR52N4 (Homo sapiens) (UniProt Q8NGI2)
Outline: as §1

OR52N5 (Homo sapiens) = OR52N5 (Homo sapiens) (UniProt Q8NH56)
Outline: as §1

OR52R1 (Homo sapiens) = OR52R1 (Homo sapiens) (UniProt Q8NGF1)
Outline: as §1

OR52W1 (Homo sapiens) = OR52W1 (Homo sapiens) (UniProt Q6IF63)
Outline: as §1

OR52Z1P (Homo sapiens) = OR52Z1P (Homo sapiens) (UniProt P0C646)
Outline: as §1

OR56A1 (Homo sapiens) = OR56A1 (Homo sapiens) (UniProt Q8NGH5)
Outline: as §1

OR56A3 (Homo sapiens) = OR56A3 (Homo sapiens) (UniProt Q8NH54)
Outline: as §1

OR56A4 (Homo sapiens) = OR56A4 (Homo sapiens) (UniProt Q8NGH8)
Outline: as §1

OR56A5 (Homo sapiens) = OR56A5 (Homo sapiens) (UniProt P0C7T3)
Outline: as §1

OR56B1 (Homo sapiens) = OR56B1 (Homo sapiens) (UniProt Q8NGI3)
Outline: as §1

OR56B4 (Homo sapiens) = OR56B4 (Homo sapiens) (UniProt Q8NH76)
Outline: as §1

OR5A1 (Homo sapiens) = OR5A1 (Homo sapiens) (UniProt Q8NGJ0)
Outline: as §1

OR5A2 (Homo sapiens) = OR5A2 (Homo sapiens) (UniProt Q8NGI9)
Outline: as §1

OR52L1 (Homo sapiens) [2] = target: OR52L1 (Homo sapiens) (UniProt Q8NGH7); remark: listed apart in the source
Outline: as §1

OR5A1 D183N = system: OR5A1 D183N
Outline: as §1

Measured: odorant receptor agonist call

Chain of OR52K2 (Homo sapiens) (Q8NGK3 whole entry): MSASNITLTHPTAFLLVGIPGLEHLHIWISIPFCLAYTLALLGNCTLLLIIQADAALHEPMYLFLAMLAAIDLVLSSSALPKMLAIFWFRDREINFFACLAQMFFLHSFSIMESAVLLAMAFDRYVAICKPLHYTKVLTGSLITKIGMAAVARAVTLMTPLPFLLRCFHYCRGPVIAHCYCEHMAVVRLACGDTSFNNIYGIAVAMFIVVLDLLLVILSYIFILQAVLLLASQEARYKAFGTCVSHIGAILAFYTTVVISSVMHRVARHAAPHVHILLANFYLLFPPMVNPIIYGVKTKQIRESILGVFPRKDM
Chain of OR52N2 (Homo sapiens) (Q8NGI0 whole entry): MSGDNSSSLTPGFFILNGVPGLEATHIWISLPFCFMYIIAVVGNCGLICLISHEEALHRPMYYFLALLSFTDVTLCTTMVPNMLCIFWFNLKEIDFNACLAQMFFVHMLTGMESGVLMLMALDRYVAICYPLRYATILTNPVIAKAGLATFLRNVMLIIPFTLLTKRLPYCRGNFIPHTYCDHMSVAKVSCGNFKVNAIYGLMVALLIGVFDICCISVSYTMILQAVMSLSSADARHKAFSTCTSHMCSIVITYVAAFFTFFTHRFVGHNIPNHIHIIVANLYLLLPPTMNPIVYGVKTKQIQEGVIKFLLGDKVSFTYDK
Chain of OR52N1 (Homo sapiens) (Q8NH53 whole entry): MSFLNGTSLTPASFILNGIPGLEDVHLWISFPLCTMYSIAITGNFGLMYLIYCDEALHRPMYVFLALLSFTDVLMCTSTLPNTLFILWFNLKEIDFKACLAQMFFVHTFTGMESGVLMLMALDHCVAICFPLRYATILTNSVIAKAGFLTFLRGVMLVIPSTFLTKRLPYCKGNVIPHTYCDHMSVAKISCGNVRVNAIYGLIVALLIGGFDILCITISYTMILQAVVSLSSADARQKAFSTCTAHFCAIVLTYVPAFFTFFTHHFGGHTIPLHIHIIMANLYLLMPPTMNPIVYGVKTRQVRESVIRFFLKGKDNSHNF
Chain of OR52R1 (Homo sapiens) (Q8NGF1 whole entry): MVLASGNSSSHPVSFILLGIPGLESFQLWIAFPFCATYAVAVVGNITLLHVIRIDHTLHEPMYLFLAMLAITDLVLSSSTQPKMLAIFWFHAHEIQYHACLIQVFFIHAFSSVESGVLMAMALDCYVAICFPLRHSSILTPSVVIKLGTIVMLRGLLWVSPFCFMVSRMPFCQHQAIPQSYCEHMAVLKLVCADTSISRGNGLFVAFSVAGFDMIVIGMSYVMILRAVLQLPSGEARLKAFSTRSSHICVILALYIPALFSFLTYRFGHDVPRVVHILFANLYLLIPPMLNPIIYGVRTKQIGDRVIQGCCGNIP
Chain of OR56A3 (Homo sapiens) (Q8NH54 whole entry): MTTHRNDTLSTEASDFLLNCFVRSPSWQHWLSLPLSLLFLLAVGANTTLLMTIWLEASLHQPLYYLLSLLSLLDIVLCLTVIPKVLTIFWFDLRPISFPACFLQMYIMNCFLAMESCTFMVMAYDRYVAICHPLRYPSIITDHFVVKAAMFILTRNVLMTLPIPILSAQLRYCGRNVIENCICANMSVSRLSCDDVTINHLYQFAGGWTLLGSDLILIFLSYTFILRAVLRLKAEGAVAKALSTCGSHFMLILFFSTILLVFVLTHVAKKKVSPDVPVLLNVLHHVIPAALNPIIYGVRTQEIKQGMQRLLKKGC
Chain of OR56A5 (Homo sapiens) (P0C7T3 whole entry): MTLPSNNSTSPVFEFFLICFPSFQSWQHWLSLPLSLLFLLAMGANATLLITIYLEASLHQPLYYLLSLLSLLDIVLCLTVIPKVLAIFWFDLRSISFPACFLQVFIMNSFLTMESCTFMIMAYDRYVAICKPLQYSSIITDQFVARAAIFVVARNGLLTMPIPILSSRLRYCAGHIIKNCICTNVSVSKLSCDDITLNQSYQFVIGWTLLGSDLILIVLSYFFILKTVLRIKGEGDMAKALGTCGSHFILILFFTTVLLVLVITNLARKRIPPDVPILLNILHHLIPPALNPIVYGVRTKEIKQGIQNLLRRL
Chain of OR56B1 (Homo sapiens) (Q8NGI3 whole entry): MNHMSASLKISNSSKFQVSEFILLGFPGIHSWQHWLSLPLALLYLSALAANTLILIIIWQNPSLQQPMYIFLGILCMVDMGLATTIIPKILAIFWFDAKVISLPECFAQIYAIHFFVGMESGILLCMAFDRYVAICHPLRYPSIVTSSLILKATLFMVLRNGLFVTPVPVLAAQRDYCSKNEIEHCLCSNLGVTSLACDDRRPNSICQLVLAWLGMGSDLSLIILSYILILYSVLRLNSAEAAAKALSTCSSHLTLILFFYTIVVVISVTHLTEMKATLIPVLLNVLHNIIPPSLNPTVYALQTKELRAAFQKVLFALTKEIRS
Chain of OR52M1 (Homo sapiens) (Q8NGK5 whole entry): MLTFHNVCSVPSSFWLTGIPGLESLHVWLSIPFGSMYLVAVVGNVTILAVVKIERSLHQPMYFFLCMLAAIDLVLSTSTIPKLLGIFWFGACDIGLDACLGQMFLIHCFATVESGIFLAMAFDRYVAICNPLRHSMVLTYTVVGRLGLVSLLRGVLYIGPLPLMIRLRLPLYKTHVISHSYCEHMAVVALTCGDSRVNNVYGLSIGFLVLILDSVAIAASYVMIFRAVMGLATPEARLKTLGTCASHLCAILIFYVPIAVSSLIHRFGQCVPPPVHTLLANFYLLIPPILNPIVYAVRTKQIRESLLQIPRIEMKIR
Chain of OR52N5 (Homo sapiens) (Q8NH56 whole entry): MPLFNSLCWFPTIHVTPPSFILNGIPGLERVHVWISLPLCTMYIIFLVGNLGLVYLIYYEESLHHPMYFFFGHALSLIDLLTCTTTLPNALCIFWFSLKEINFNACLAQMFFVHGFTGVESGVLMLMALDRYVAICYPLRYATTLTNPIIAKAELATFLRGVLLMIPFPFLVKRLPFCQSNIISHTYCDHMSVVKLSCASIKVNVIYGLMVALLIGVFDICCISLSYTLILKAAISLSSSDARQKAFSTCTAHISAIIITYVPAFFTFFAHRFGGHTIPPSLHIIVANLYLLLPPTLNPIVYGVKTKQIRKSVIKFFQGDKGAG
Chain of OR52N4 (Homo sapiens) (Q8NGI2 whole entry): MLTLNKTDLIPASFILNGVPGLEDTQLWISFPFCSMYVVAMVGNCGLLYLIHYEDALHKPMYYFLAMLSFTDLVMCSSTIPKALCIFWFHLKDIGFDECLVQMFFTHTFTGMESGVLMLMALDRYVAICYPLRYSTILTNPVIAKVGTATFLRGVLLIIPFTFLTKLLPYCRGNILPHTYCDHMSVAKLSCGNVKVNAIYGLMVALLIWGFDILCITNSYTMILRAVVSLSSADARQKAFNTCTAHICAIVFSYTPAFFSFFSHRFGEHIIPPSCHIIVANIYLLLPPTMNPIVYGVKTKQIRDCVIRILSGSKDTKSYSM
Chain of OR5A2 (Homo sapiens) (Q8NGI9 whole entry): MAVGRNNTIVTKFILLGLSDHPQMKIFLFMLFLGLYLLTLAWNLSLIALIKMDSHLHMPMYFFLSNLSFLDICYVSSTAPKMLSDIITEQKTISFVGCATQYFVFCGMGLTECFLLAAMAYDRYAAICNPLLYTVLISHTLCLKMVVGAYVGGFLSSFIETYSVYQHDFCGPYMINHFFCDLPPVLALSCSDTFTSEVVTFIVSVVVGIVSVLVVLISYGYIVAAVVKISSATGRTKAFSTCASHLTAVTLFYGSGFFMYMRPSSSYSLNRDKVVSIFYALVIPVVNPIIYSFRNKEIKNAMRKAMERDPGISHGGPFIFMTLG
Chain of OR5A1 (Homo sapiens) (Q8NGJ0 whole entry): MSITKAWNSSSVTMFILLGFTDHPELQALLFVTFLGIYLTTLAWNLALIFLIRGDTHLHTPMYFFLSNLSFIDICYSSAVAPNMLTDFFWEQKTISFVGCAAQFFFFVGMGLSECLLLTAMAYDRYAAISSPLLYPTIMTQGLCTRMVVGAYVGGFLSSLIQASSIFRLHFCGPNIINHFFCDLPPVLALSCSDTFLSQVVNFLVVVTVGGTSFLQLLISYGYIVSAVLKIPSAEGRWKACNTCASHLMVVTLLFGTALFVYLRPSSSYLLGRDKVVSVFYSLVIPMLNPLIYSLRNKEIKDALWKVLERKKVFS
Chain of OR56B4 (Homo sapiens) (Q8NH76 whole entry): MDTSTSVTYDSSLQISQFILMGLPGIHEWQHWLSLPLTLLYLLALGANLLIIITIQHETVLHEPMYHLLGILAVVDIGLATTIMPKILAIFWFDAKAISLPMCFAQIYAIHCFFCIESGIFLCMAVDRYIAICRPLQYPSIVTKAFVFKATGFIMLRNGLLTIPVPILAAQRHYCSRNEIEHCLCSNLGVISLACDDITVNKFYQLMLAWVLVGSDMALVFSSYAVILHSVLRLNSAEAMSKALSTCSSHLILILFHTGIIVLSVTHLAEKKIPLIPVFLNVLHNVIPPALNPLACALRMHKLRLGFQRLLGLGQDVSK
Chain of OR52W1 (Homo sapiens) (Q6IF63 whole entry): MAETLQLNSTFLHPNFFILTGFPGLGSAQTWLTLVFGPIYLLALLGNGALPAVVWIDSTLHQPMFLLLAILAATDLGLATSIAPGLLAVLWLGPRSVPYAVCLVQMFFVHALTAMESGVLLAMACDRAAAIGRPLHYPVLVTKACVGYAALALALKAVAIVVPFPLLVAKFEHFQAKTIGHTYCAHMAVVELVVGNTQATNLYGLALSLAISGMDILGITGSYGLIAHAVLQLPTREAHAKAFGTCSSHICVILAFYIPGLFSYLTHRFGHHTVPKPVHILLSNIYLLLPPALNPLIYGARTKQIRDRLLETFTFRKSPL
Chain of OR56A1 (Homo sapiens) (Q8NGH5 whole entry): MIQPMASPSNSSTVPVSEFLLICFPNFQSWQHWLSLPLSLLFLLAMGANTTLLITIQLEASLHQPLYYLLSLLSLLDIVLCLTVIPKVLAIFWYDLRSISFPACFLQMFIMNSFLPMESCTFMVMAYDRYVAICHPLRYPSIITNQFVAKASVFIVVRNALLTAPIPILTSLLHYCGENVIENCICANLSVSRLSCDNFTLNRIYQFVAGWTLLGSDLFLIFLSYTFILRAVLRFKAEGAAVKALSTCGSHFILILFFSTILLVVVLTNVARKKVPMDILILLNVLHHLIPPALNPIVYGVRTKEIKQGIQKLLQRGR
Chain of OR5A1 D183N (as listed by the source, stated change not applied): as the sequence (Q8NGJ0 whole entry) above, with D183N counted along it

Cc1c([N+](=O)[O-])c(C)c([N+](=O)[O-])c(C(C)(C)C)c1[N+](=O)[O-]
not listed: OR52L1 (Homo sapiens) [2] | OR5A1 D183N
inactive: all other assays above

C=CCOC(=O)Cc1ccccc1
not listed: OR52L1 (Homo sapiens) [1] | OR52Z1P (Homo sapiens) | OR56A4 (Homo sapiens)
inactive: all other assays above
